High-throughput results: PubChem BioAssay, several laboratories
Rows were chosen to be rich in hits. Some 3% of all compounds tested hit in one or more screens of this group.
Beta2AR agonist: human beta-2 adrenergic receptor agonism by FAP | P07550 | Am2.2-beta2AR cells, FAP receptor internalization, flow cytometry | response, % (no concentration beside the values) | 340,000 compounds, 0.43% hits;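 active = response above a set limit, near 3 SD of response in nonfluorescent compounds, cut at about 42% in these data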
Target sequence (P07550 whole entry, looked up): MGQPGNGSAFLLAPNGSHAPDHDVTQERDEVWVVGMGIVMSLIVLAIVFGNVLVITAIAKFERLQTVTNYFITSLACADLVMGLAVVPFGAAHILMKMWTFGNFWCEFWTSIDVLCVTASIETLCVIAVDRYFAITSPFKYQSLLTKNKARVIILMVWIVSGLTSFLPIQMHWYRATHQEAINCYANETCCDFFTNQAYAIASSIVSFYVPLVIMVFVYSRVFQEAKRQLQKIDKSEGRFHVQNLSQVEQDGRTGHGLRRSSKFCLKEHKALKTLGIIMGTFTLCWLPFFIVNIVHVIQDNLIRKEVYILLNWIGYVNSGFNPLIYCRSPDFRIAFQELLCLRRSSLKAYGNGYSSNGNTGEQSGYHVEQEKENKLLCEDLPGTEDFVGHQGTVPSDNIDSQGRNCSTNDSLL
PfG6PD inh: PfG6PD (Plasmodium falciparum) enzyme inhibition; PfGluPho enzyme, NADPH resazurin-diaphorase fluorescence; inhibition, % at 20 µM; 350,000 compounds, 0.78% hits; AID 504690;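 active = inhibition reaching at least a set limit at 20 µM in the primary screen, cut at about 59% in these data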
ABHD5-PLIN5 inh: blocks binding of human ABHD5 to perilipin-5; Split G. princeps luciferase complementation, luminescence, 4 h; inhibition, % at 4 µM; 360,000 compounds, 0.78% hits; AID 602281;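 active = inhibition above the mean inhibition across every tested compound plus 3 SD, cut at about 22% in these data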
MC4R antag cAMP: antagonists of human melanocortin 4 receptor (MC4R) | P32245 | MC4R-expressing cells, MTII-stimulated cAMP, LANCE TR-FRET | inhibition, % at 6.5 µM | 360,000 compounds, 0.48% hits | AID 540295;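 active = inhibition above its plate's cutoff, the mean of tested wells on that plate plus 3 SD, cut at about 29% in these data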
Target sequence (P32245 whole entry, looked up): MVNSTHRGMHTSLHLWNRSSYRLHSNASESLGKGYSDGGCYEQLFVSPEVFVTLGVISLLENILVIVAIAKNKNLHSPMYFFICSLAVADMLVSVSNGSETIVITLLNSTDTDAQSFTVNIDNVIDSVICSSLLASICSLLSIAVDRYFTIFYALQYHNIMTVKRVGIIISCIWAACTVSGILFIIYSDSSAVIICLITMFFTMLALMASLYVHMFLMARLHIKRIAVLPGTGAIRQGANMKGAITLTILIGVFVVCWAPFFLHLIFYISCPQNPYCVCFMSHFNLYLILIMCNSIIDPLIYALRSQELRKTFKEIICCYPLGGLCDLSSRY
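Material – human MC4R-expressing U2OS cells · Repeats – no replicates · Detection – TR-FRET with Eu-cAMP and labeled anti-cAMP, 671 nm · Times – compound 30 min, challenge 1 h, detection 1 h · Compound – single nominal compound dose of 6.5 µM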
MC4R barr agon: human MC4R agonism via beta-arrestin | 360,000 compounds, 0.98% hits | U2OS MC4R beta-arrestin complementation, luminescence; percent of melanotan II response, DMSO zero | P32245 | activation, % at 8.9 µM;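 active = activation above a per-plate cutoff, the mean activation of sample wells on that plate plus 3 SD, cut at about 8% in these data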
ABHD5-PLIN5 conf: ABHD5-PLIN5 interaction inhibition, confirmed; shares compounds with ABHD5-PLIN5 inh; biochemical ABHD5-PLIN5 interaction, luminescence; inhibition, % at 4 µM; 2,200 compounds, 67% hits; in the data active = inhibition above about 23%
HNF4 counter: counter-screen for ABHD5-PLIN5 inhibitors: HNF4 split-luciferase. shares compounds with ABHD5-PLIN5 inh. HNF4 dimerization, luminescence, biochemical. inhibition, % at 4 µM. 2,200 compounds, 77% hits. AID 651674;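 active = mean inhibition across replicate wells exceeding the computed hit threshold, cut at about 13% in these data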;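 note: light from luciferase halves that rejoin when HNF4 fusion proteins dimerize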
Each line names hits and unclear results; the compound was inactive in the other large screens (follow-up assays come after a bar, where shown).

O=C(O)c1ccc2c(c1)C(=O)N(c1cccc(C(=O)/C=C/c3ccccc3)c1)C2=O	ABHD5-PLIN5 inh 46 | ABHD5-PLIN5 conf 97 | HNF4 counter 91
COc1ccc(CNC(=O)N2CCc3ccccc3C2)cc1Cl	none
CCN(CC)C(=O)C1CCC(CNS(=O)(=O)c2cccc3nsnc23)CC1 (configuration not stated)	none
O=C(C=Cc1ccccc1F)c1ccccc1	ABHD5-PLIN5 inh 69 (no result: Beta2AR agonist, PfG6PD inh, MC4R antag cAMP, MC4R barr agon) | ABHD5-PLIN5 conf 87 | HNF4 counter 79
C[C@H](CO)N1C[C@H](C)[C@H](CN(C)C(=O)c2ccccc2F)Oc2ncc(Br)cc2C1=O	none (no result: Beta2AR agonist)
O=C(CCl)N(C/C=C/c1ccccc1)c1ccc2c(c1)OCCO2	ABHD5-PLIN5 inh 24.9 | ABHD5-PLIN5 conf 23.6 | HNF4 counter 29.0
NC(=O)c1ccccc1NC(=O)COc1ccc(Cl)cc1	ABHD5-PLIN5 inh 46 | ABHD5-PLIN5 conf inactive | HNF4 counter inactive
O=c1c(Cl)c(Cl)cnn1-c1ccccc1	none
CC(C)N1CCC2(CC1)N=C(c1ccc3c(c1)OCO3)CC(c1cc(Cl)ccc1O)N2 (configuration not stated)	ABHD5-PLIN5 inh 75.3 | ABHD5-PLIN5 conf 31.4 | HNF4 counter 62.0
O=C(O)CCCCCN1C(=O)/C(=C/c2cn(-c3ccccc3)nc2-c2cccs2)SC1=S	none
Cc1ccc(Oc2ccc(C(F)(F)F)cc2[N+](=O)[O-])c([N+](=O)[O-])n1	none
O=C(Nc1ccc(Br)cc1)c1cccc(S(=O)(=O)Nc2ccccn2)c1	none
CCN(CCCc1ccccc1)CCCc1ccccc1	ABHD5-PLIN5 inh 38 | ABHD5-PLIN5 conf 74 | HNF4 counter 33
O=C(COc1ccc(Cl)cc1)NCCNC(=O)c1ccccn1	none
CN(C)S(=O)(=O)c1cccc(C(=O)Nc2cc(S(=O)(=O)N3CCOCC3)ccc2O)c1	none
C#CC[N+](C)(C)CCCCCCCCCCCC	ABHD5-PLIN5 inh 23 | ABHD5-PLIN5 conf inactive | HNF4 counter inactive
CCCC(=O)N1CCCC1(C)C(=O)N(C)Cc1cccc2ccccc12 (configuration not stated)	none (no result: Beta2AR agonist, PfG6PD inh)
O=C(c1cncs1)N1CCCC(CNS(=O)(=O)c2cccs2)C1 (configuration not stated)	none
CS(=O)(=O)c1nc(-c2ccccc2)cc(C(F)(F)F)n1	ABHD5-PLIN5 inh 63 | ABHD5-PLIN5 conf 88 | HNF4 counter 104
CCCNC(=O)c1cc2c(c(-c3cccc(-c4cc5ccccc5o4)c3)n1)[C@H](CCO)N(C(=O)NC(C)C)C2	none (no result: Beta2AR agonist, PfG6PD inh, MC4R antag cAMP, MC4R barr agon)
Cc1ccc(C)c(/C=C/C(=O)c2ccccc(=O)c2O)c1	ABHD5-PLIN5 inh 29.8 | ABHD5-PLIN5 conf 55.6 | HNF4 counter 34.7
O=C(/C=C/c1c(F)cccc1Cl)c1ccc(O)cc1	ABHD5-PLIN5 inh 39 | ABHD5-PLIN5 conf 46 | HNF4 counter 48
COc1ccc(N2C(=O)c3ccc(C(=O)OC(C)C)cc3C2=O)cc1	none
O=C(COc1ccccc1/C=C\c1[nH]c(=O)[nH]c(=O)c1[N+](=O)[O-])Nc1ccccc1	ABHD5-PLIN5 inh 30.4 | ABHD5-PLIN5 conf 86.8 | HNF4 counter 84.2
C=CC[C@]12CC=CC(=O)[C@@]1(O)O[C@H](c1ccc(OC)c(OC)c1)[C@H]2C	ABHD5-PLIN5 inh 27 | ABHD5-PLIN5 conf 50 | HNF4 counter 36
Cc1c(O)ccc2c(CC(=O)N[C@@H](Cc3c[nH]c4ccccc34)C(=O)O)cc(=O)oc12	none
CSc1nc(N)nc(SCC(=O)OC(C)C)c1C#N	none
CCOC(=O)CNC(c1ccccc1)c1cc(Br)ccc1NC(=O)CCN1CCOCC1 (configuration not stated)	ABHD5-PLIN5 inh 24.2 | ABHD5-PLIN5 conf inactive | HNF4 counter 39.0
CC(C)(O)C#Cc1ccc(C(=O)N2CCN(c3ccc(Cl)cc3)CC2)cc1	none
CC#CC[N+](C)(C)CCCCCCCCCCCC	ABHD5-PLIN5 inh 27 | ABHD5-PLIN5 conf inactive | HNF4 counter inactive
CCC(=O)Nc1ccc(/C=C(\C(C)=O)C(=O)c2ccccc2)cc1	ABHD5-PLIN5 inh 28 | ABHD5-PLIN5 conf 44 | HNF4 counter 51
COc1ccc(/C=C\C(=O)c2c(O)ccc3c(C)cc(=O)oc23)cc1	ABHD5-PLIN5 inh 47 | ABHD5-PLIN5 conf 61 | HNF4 counter 44
O=C(Nc1ccccc1)Nc1ccc2ccccc2c1	none
Cc1ccc(OCCNC(=O)c2cncc(Br)c2)cc1C	none
CCCc1nc2sc3ccccc3c(=O)c2c(=O)n1Cc1ccco1	ABHD5-PLIN5 inh 27.5 | ABHD5-PLIN5 conf 52.2 | HNF4 counter 73.7
O=C(C=Cc1ccco1)c1ccc2ccccc2c1	ABHD5-PLIN5 inh 36.9 | ABHD5-PLIN5 conf 63.6 | HNF4 counter 54.5
CCOc1ccc2[nH]c(=O)c(CN(Cc3ccco3)Cc3nnnn3Cc3ccccc3)cc2c1	none
COc1ccc(Br)cc1CN(C)CC(=O)Nc1c(Cl)cccc1Cl	none
CCOC(=O)C(=Cc1cc(=O)c(OC)co1)C(=O)OCC	ABHD5-PLIN5 inh 24.2 | ABHD5-PLIN5 conf 76.4 | HNF4 counter 89.6
CCCN(C(=O)c1cc(S(=O)(=O)N2CCN(CC)CC2)ccc1Cl)C1CCS(=O)(=O)C1 (configuration not stated)	ABHD5-PLIN5 inh 26 | ABHD5-PLIN5 conf inactive | HNF4 counter inactive
O=C1OC(/C(=C\Nc2cc(Cl)ccc2O)[N+](=O)[O-])c2ccccc21 (configuration not stated)	ABHD5-PLIN5 inh 62 | ABHD5-PLIN5 conf inactive | HNF4 counter 50
O=C(O)/C=C\C(=O)Nc1ccc(F)c(F)c1F	none
O=C(OCc1cnc(Cl)s1)c1ccccc1Cl	none
Clc1cccc(CN2CCc3c([nH]c4ccccc34)C2)c1	none
O=C(NCc1cccnc1)/C(=C\c1ccc(-c2ccc(Cl)c(Cl)c2)o1)S(=O)(=O)c1ccccc1	Beta2AR agonist 95, ABHD5-PLIN5 inh 77 | ABHD5-PLIN5 conf 101 | HNF4 counter 97
CCC(=O)N(CCC(c1ccc(C)cc1)c1ccco1)Cc1ccco1 (configuration not stated)	ABHD5-PLIN5 inh 25.5 | ABHD5-PLIN5 conf inactive | HNF4 counter inactive
S=c1[nH]nc(C2CCCCC2)n1/N=C/c1cccc(Cl)c1Cl	none
C=CCn1c(=S)[nH]c2scc(-c3ccc(C)o3)c2c1=O	ABHD5-PLIN5 inh 32 | ABHD5-PLIN5 conf inactive | HNF4 counter 66
Cc1cc(CN(C)C(=O)CC2C(=O)NCCN2Cc2ccc(F)c(F)c2)on1 (configuration not stated)	none
CC(Cc1ccco1)NC(=O)c1cccc(S(=O)(=O)N(C)C)c1 (configuration not stated)	none
CC1(C)CC(=O)/C(=C\c2cccc([N+](=O)[O-])c2)C(C)(C)N1	ABHD5-PLIN5 inh 26 | ABHD5-PLIN5 conf 37 | HNF4 counter 44
Cc1ccc2nc(-c3ccco3)c(Cc3cccc(F)c3)n2c1	ABHD5-PLIN5 inh 56.4 (no result: Beta2AR agonist, PfG6PD inh, MC4R antag cAMP, MC4R barr agon) | ABHD5-PLIN5 conf inactive | HNF4 counter 19.9
